ChEMBL document CHEMBL1799915, “Antitubercular chromones and flavonoids from Pisonia aculeata” (2011)
In brackets after ≈: the same amount, converted by molar mass.

These compounds were tested on Mycobacterium tuberculosis (assay: Antitubercular activity against Mycobacterium tuberculosis H37Rv after 2 weeks by agar plate assay). Settings: 336 h.
Type: functional
Summary of the method: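 Inoculum from colonies suspended in 7H9 broth, adjusted to McFarland no. 1, then diluted; 33 μL spotted per quadrant. Incubated 35 °C, 10% CO2. MIC = lowest concentration giving complete growth inhibition, read by eye.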
Compound COc1c(O)cc2oc(C)cc(=O)c2c1O [PISONIN B] has an MIC of 25 µg/mL (≈ 113 µM). In the case of COc1cc(/C=C/C(=O)NC[C@H](O)c2ccc(O)cc2)ccc1O, the MIC was 50 µg/mL (≈ 152 µM). In the case of COc1c(O)c(C)c2occ(-c3ccccc3O)c(=O)c2c1O [PISONIANONE], the MIC was at least 175 µg/mL. Work on CC[C@@H](CO)NCCN[C@@H](CC)CO [ETHAMBUTOL] yielded an MIC of 6.25 µg/mL (≈ 30.6 µM). COc1c(O)cc2c(c1O)C(=O)C[C@@H](c1ccccc1)O2 [DIHYDROOROXYLIN A] was tested, and the MIC was 50 µg/mL (≈ 175 µM). Work on O=c1ccoc2cc3c(c(O)c12)OCO3 [PISONIN D] yielded an MIC of at least 236 µg/mL. With COc1cc2occc(=O)c2c(O)c1OC [PISONIN A] the MIC was at least 100 µg/mL. Compound COc1cc(O)c2c(=O)cc(C)oc2c1 [EUGENIN] has an MIC of 103 µg/mL (≈ 500 µM). In the case of Cc1c(O)c(C)c2occc(=O)c2c1O [LEPTORUMOL], the MIC was 82.9 µg/mL (≈ 402 µM). With Cc1c(O)c(C)c2c(c1O)C(=O)C[C@@H](c1ccccc1O)O2 the MIC was 20 µg/mL (≈ 66.6 µM). With Cc1cc(=O)c2c(O)c3c(cc2o1)OCO3 [PISONIN E] the MIC was at least 190 µg/mL. Cc1cc(=O)c2c(O)cc(O)cc2o1 [NOREUGENIN] showed an MIC of 110 µg/mL (≈ 572 µM). COc1c(O)cc2occc(=O)c2c1O [PISONIN C] gave an MIC of 80 µg/mL (≈ 384 µM). For Cc1c(O)cc(O)c2c1O[C@H](c1ccccc1O)CC2=O [PISONIVANONE], the MIC was 12.5 µg/mL (≈ 43.7 µM).
